{
  "source": "paper PMC11022290",
  "about": "(Clinical and Translational Science, 2024)",
  "key": {"CYP2C:TG haplotype [1]": {"system": "CYP2C:TG haplotype", "type": "in vivo, human (children aged 6–21 years)", "how_it_was_run": "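Children, fasted ≥4 h, received one proton pump inhibitor dose per visit. 12–14 serum samples were taken to 10 h post-dose and assayed by LC/MS/MS or reverse-phase HPLC. Clearance was dose/AUCtotal (AUClast + Cn/kel), weight-normalized. Genotyping was by TaqMan real-time PCR or NGS panel. Regression on CYP2C19*1 and *17 counts was compared with regression adding CYP2C:TG count. Outcomes were log-transformed as needed, with bootstrap 95% CI.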"}, "CYP2C:TG haplotype [2]": {"system": "CYP2C:TG haplotype", "conditions": "adults; cited from earlier work"}, "CYP2C:TG haplotype [3]": {"system": "CYP2C:TG haplotype", "conditions": "cited from earlier work"}},
  "note": "Like-named read-outs stand apart in the source and are kept apart here.",
  "data": [
    {"smiles": "COc1ccnc(C[S+]([O-])c2nc3ccc(OC(F)F)cc3[nH]2)c1OC", "note": "(stereo not drawn) [pantoprazole]", "values": [
      {"measurement": "impact of the CYP2C:TG haplotype on the PK", "setting": "CYP2C:TG haplotype [1]; IV", "result": "negligible"},
      {"measurement": "impact of the CYP2C:TG haplotype on the PK", "setting": "CYP2C:TG haplotype [1]; PO", "result": "negligible"},
      {"measurement": "Scaled coefficient (95% CI) for CYP2C:TG allele count", "setting": "CYP2C:TG haplotype [1]; outcome Clearance (adj) scaled to SD 1, IV", "result": "0.24–0.35"},
      {"measurement": "Scaled coefficient (95% CI) for CYP2C:TG allele count", "setting": "CYP2C:TG haplotype [1]; outcome Clearance scaled to SD 1, IV", "result": "0.24–0.35"},
      {"measurement": "Scaled coefficient (95% CI) for CYP2C:TG allele count", "setting": "CYP2C:TG haplotype [1]; outcome Cmax scaled to SD 1, oral", "result": "0.24–0.35"}
    ]},
    {"smiles": "Cc1c(OCC(F)(F)F)ccnc1C[S+]([O-])c1nc2ccccc2[nH]1", "note": "(stereo not drawn) [lansoprazole]", "values": [
      {"measurement": "impact of the CYP2C:TG haplotype on the PK", "setting": "CYP2C:TG haplotype [1]; PO", "result": "negligible"},
      {"measurement": "Scaled coefficient (95% CI) for CYP2C:TG allele count", "setting": "CYP2C:TG haplotype [1]; outcome Cmax (adj) scaled to SD 1, oral", "result": "0.24–0.35"}
    ]},
    {"smiles": "CN(C)CCCC1(c2ccc(F)cc2)OCc2cc(C#N)ccc21", "note": "(stereo not drawn) [citalopram]", "values": [
      {"measurement": "impact of CYP2C:TG alleles on CYP2C19 PK or metabolic phenotype", "setting": "CYP2C:TG haplotype [2]", "result": "No appreciable impact"}
    ]},
    {"smiles": "CN[C@H]1CC[C@@H](c2ccc(Cl)c(Cl)c2)c2ccccc21", "note": "[sertraline]", "values": [
      {"measurement": "impact of CYP2C:TG alleles on CYP2C19 PK or metabolic phenotype", "setting": "CYP2C:TG haplotype [2]", "result": "No appreciable impact"},
      {"measurement": "CYP2C19 activity associated with CYP2C:TG haplotype, from serum concentrations", "setting": "CYP2C:TG haplotype [3]", "result": "increased CYP2C19 activity"}
    ]},
    {"smiles": "CN(C)CCC[C@@]1(c2ccc(F)cc2)OCc2cc(C#N)ccc21", "note": "[escitalopram]", "values": [
      {"measurement": "metabolism associated with CYP2C:TG haplotype", "setting": "CYP2C:TG haplotype [3]; activity similar to CYP2C19*17/*17 diplotype", "result": "ultrarapid metabolism"},
      {"measurement": "CYP2C19 activity associated with CYP2C:TG haplotype, from serum concentrations", "setting": "CYP2C:TG haplotype [3]", "result": "increased CYP2C19 activity"}
    ]}
  ]
}
